Measured values of several laboratories.
Protocols differ between the studies behind these lines.
Target: Mitogen-activated protein kinase kinase kinase 2 (MAP3K2, Homo sapiens, UniProt Q9Y2U5)
Sequence (Q9Y2U5 1-619, as in one of the studies): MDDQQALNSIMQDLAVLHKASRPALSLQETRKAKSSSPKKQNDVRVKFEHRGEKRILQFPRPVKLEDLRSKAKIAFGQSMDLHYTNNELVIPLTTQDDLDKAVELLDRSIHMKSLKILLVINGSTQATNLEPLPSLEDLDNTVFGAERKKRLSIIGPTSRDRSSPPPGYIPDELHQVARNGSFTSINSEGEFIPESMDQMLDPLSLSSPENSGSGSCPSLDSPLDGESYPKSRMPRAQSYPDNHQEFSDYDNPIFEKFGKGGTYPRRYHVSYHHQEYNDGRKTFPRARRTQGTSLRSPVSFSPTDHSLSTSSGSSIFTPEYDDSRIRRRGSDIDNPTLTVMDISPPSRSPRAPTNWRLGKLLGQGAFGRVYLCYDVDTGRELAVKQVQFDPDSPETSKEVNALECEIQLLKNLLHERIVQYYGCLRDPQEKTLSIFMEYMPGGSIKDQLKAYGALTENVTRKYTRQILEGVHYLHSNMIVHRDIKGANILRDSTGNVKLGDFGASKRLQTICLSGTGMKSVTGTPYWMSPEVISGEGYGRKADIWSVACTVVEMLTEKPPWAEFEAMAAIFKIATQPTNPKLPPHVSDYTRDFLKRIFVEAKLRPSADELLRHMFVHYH

| Compound | read-out | action | method | cells | tested at | measurement | value |
| --- | --- | --- | --- | --- | --- | --- | --- |
| CC(C)(C)c1nc(-c2cccc(NS(=O)(=O)c3c(F)cccc3F)c2F)c(-c2ccnc(N)n2)s1 | enzyme activity | inhibitor | radiometric | – | 1 µM | remaining activity | 57% |
| Cc1ccc(C(=O)Nc2ccc(CN3CCN(C)CC3)c(C(F)(F)F)c2)cc1C#Cc1cnc2cccnn12 | enzyme activity | inhibitor | – | – | 23.5 nM | remaining activity | 55% |
| Cc1sc(C(=O)NC2COC2)cc1-n1cc(NC(=O)Nc2c(F)cccc2Cl)cn1 | enzyme activity | inhibitor | – | – | 10 µM | remaining activity | 88.1% |
| CS(=O)(=O)N1CCCC(NC(=O)[C@H](CCC2CCCCC2)NC(=O)c2ccc(CNc3ncnc4c3nnn4-c3ccccc3)cc2)C1 (some centres unmarked) | cell-free assay | – | competition with immobilised ligand | – | 0.1 µM | remaining binding | 100% |
| COc1cc2c(Nc3ccc(Br)cc3F)ncnc2cc1OCC1CCN(C)CC1 | cell-free assay | – | – | – | 0.5 µM | remaining signal | 108% |
| CCN1CCN(Cc2ccc(NC(=O)c3ccc(C)c(/C=C/c4cnc5[nH]ccc5c4OC)c3)cc2C(F)(F)F)CC1 | target engagement in cells | inhibitor | chemoproteomics | A-375 | 0.5 µM | inhibition | -0.738% |
| O=c1nc(-c2ccccn2)sc2ccccc12 | binding | – | competition with immobilised ligand | – | 1 µM | remaining binding | 92% |
| COc1cc(Cl)c(C(=O)N[C@@H](CN[C@H]2CC[C@@H](N)CC2)Cc2ccc(C#N)cc2)cc1-c1ccc(CN[C@H](C)c2ccc(C)cc2)o1 | enzyme activity | inhibitor | – | – | 1 µM | remaining activity | 110% |
| Cc1c(C(=O)O)cc(-c2ccc(C3CCNCC3)cc2)c2ccc(-c3ccc(C(F)(F)F)cc3)cc12 | binding | – | competition with immobilised ligand | – | 1 µM | remaining binding | 100% |
| Cc1ccc(C(=O)NCc2ccsc2)cc1C#Cc1cn(C(C)C)c2ncnc(N)c12 | enzyme activity | inhibitor | – | – | 1 µM | activity vs control | 61% |
| N#CCCc1ccc2c(c1)-c1[nH]c3ccc([N+](=O)[O-])cc3c1CC(=O)N2 | cell-free assay | – | – | – | 0.5 µM | remaining signal | 61.5% |
| O=C(Nc1cnn(-c2csc(C(=O)NC3COC3)c2)c1)Nc1ccccc1Cl | enzyme activity | inhibitor | – | – | 5 µM | remaining activity | 110% |
| Cc1cc(C)c(-n2ccn3nc(-c4cccnc4)cc23)cc1NC(=O)c1cc(C#N)cc(S(F)(F)(F)(F)F)c1 | cell-free assay | – | competition with immobilised ligand | – | 0.1 µM | remaining binding | 86.4% |
| O=C1NC(=O)c2cc(Nc3ccc(F)cc3)c(Nc3ccc(F)cc3)cc21 | cell-free assay | – | – | – | 0.5 µM | remaining signal | 94.8% |
